Legend:
[1] = biological target: Serine/threonine-protein kinase PLK1 (Homo sapiens) (UniProt P53350); assay: Inhibition of PLK1 (unknown origin) at 1000 nM in the presence of ATP by Kinome scan method relative to control
[2] = biological target: MAP kinase-activated protein kinase 2 (Homo sapiens) (UniProt P49137); assay: Inhibition of MAPKAPK2 (unknown origin) at 100 nM in the presence of ATP by Kinome scan method relative to control
HCT-116 [3] = assay: Induction of cell cycle arrest in human HCT-116 cells assessed as G2/M phase at 1 uM incubated for 24 hrs by flow cytometry analysis (Rvb=17.9%); assay type: functional
[4] = biological target: Dual specificity mitogen-activated protein kinase kinase 2 (Homo sapiens) (UniProt P36507); assay: Inhibition of MAP2K2 (unknown origin) at 1000 nM in the presence of ATP by Kinome scan method relative to control
[5] = biological target: Ephrin type-B receptor 1 (Homo sapiens) (UniProt P54762); assay: Inhibition of EPHB1 (unknown origin) at 100 nM in the presence of ATP by Kinome scan method relative to control
[6] = biological target: AMP-activated protein kinase (AMPK) alpha-1/beta-1/gamma-1 (Homo sapiens) (UniProt P54619+Q9Y478+Q13131); assay: Inhibition of AMPK A1/B1/G1 (unknown origin) at 1000 nM in the presence of ATP by Kinome scan method relative to control; assay type: protein-complex assay
[7] = biological target: Dual specificity mitogen-activated protein kinase kinase 1 (Homo sapiens) (UniProt Q02750); assay: Inhibition of MAP2K1 (unknown origin) at 1000 nM in the presence of ATP by Kinome scan method relative to control
Dual specificity mitogen-activated protein kinase kinase 1 (Homo sapiens), sequence (Q02750 whole entry): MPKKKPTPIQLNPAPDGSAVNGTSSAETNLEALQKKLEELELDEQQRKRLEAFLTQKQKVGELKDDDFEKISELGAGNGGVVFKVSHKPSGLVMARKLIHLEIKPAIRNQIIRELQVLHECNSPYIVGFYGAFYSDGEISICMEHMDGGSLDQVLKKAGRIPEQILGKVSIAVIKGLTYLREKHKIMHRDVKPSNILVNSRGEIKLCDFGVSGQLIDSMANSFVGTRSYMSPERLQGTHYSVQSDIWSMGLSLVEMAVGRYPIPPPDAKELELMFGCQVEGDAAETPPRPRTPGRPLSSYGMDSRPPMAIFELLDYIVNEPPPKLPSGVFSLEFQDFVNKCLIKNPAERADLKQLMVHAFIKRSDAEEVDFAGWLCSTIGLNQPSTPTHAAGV

[8] = biological target: Inhibitor of nuclear factor kappa-B kinase subunit beta (Homo sapiens) (UniProt O14920); assay: Inhibition of IKBKB (unknown origin) at 100 nM in the presence of ATP by Kinome scan method relative to control
[9] = biological target: Serine/threonine-protein kinase pim-1 (Homo sapiens) (UniProt P11309); assay: Inhibition of PIM1 (unknown origin) at 100 nM in the presence of ATP by Kinome scan method relative to control
Serine/threonine-protein kinase pim-1 (Homo sapiens), sequence (P11309 whole entry, looked up): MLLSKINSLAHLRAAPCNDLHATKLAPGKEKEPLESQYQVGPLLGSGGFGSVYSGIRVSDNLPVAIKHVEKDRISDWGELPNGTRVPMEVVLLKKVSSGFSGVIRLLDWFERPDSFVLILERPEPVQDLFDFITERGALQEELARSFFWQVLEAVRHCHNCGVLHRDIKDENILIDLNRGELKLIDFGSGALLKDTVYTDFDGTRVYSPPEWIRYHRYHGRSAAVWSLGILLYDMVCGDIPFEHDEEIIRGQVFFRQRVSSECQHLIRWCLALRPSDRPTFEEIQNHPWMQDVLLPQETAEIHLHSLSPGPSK

[10] = biological target: Dual specificity protein kinase CLK1 (Homo sapiens) (UniProt P49759); assay: Inhibition of CLK (unknown origin) in human 184-hTERT cells assessed as induction in alternative splicing effect in CDC6-RARA level incubated for 6 hrs by RT-PCR analysis; assay type: cell-based; details: dose 0.2-5 µM
Dual specificity protein kinase CLK1 (Homo sapiens), sequence (P49759 whole entry, looked up, canonical isoform): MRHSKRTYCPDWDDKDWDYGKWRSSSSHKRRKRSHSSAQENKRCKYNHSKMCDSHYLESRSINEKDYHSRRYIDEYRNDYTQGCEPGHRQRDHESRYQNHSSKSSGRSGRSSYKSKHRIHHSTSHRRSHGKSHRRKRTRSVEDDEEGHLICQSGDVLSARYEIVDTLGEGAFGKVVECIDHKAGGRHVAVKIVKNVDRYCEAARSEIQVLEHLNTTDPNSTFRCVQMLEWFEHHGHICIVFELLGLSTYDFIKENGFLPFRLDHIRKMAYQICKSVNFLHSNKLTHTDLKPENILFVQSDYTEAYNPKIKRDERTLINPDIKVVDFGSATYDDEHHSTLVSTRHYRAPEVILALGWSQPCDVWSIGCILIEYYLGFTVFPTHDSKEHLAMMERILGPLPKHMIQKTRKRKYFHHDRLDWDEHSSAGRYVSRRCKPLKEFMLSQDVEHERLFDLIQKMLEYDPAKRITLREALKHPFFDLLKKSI
In short: (§1)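 Cells exposed to graded T3 concentrations for 6 h (chosen to avoid cytotoxicity), with a DMSO vehicle control. Total RNA was reverse-transcribed with oligo-dT primers. Targeted splice or conjoined-gene products were quantified by real-time qPCR or by targeted next-generation sequencing. Conjoined-gene isoform expression was normalized to a sequenced housekeeping gene.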

[11] = biological target: Dual specificity protein kinase CLK1 (Homo sapiens) (UniProt P49759); assay: Inhibition of CLK (unknown origin) in human 184-hTERT cells assessed as induction in alternative splicing effect in S6K skipped exon incubated for 6 hrs by RT-PCR analysis; assay type: cell-based; details: dose 0.2-5 µM; in short: as §1
HCT-116 [12] = assay: Induction of apoptosis in human HCT-116 cells assessed as early apoptosis at 0.1 uM incubated for > 6 hrs by annexin V/PI staining based analysis (Rvb=3.29%); assay type: functional
[13] = biological target: Homeodomain-interacting protein kinase 2 (Homo sapiens) (UniProt Q9H2X6); assay: Inhibition of HIPK2 (unknown origin) at 1000 nM in the presence of ATP by Kinome scan method relative to control
Homo sapiens = organism: Homo sapiens; assay: Inhibition of CDK2/cyclin A (unknown origin) at 100 nM in the presence of ATP by Kinome scan method relative to control
HCT-116 [14] = assay: Induction of cell cycle arrest in human HCT-116 cells assessed as S phase at 5 uM incubated for 6 hrs by flow cytometry analysis (Rvb=39.3%); assay type: functional
[15] = biological target: Protein kinase C theta type (Homo sapiens) (UniProt Q04759); assay: Inhibition of PRKCQ (unknown origin) at 100 nM in the presence of ATP by Kinome scan method relative to control
Protein kinase C theta type (Homo sapiens), sequence (Q04759 whole entry, looked up): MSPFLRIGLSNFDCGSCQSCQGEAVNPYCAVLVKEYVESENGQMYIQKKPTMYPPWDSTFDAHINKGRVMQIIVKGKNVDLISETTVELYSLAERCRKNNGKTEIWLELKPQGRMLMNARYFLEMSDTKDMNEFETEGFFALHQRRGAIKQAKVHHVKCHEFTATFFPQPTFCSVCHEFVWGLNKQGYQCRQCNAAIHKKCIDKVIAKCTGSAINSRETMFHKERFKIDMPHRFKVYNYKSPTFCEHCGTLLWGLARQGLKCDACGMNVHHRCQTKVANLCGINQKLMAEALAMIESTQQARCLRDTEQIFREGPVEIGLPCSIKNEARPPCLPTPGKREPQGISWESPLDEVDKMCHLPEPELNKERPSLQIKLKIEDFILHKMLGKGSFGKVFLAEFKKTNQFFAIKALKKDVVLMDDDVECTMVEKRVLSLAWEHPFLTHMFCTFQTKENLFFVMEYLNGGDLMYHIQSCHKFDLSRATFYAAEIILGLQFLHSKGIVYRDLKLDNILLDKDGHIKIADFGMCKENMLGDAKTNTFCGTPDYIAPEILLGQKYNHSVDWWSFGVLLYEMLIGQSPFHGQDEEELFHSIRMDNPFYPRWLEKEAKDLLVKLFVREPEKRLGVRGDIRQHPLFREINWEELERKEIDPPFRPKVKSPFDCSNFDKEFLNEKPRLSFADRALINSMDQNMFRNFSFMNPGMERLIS

HCT-116 [16] = assay: Induction of cell cycle arrest in human HCT-116 cells assessed as G2/M phase at 0.5 uM incubated for 24 hrs by flow cytometry analysis (Rvb=17.9%); assay type: functional
[17] = biological target: SRSF protein kinase 1 (Homo sapiens) (UniProt Q96SB4); assay: Inhibition of SRPK1 (unknown origin) at 1110 nM in the presence of ATP by Kinome scan method relative to control; details: time > 6.0 hrs
HCT-116 [18] = assay: Induction of apoptosis in human HCT-116 cells assessed as early apoptosis at 1 uM incubated for > 6 hrs by annexin V/PI staining based analysis (Rvb=3.29%); assay type: functional
[19] = biological target: Dual specificity protein kinase CLK3 (Homo sapiens) (UniProt P49761); assay: Inhibition of CLK3 (unknown origin) at 1110 nM in the presence of ATP by Kinome scan method relative to control; details: time > 6.0 hrs
Dual specificity protein kinase CLK3 (Homo sapiens), sequence (P49761 whole entry, looked up): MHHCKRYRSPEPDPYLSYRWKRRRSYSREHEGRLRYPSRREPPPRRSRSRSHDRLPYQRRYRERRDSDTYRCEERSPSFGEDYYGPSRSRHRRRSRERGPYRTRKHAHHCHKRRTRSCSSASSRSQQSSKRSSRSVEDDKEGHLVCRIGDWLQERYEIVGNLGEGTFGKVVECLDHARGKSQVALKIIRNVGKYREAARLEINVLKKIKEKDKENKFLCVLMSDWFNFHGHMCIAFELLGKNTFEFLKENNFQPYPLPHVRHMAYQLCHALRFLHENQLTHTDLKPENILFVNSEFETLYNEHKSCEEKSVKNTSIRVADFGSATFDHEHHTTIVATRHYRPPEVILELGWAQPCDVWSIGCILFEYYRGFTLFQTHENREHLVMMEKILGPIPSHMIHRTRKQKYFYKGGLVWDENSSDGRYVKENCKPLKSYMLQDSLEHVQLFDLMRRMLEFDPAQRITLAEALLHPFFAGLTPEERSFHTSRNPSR

[20] = biological target: Fibroblast growth factor receptor 1 (Homo sapiens) (UniProt P11362); assay: Inhibition of FGFR1 (unknown origin) at 1000 nM in the presence of ATP by Kinome scan method relative to control
[21] = biological target: Serine/threonine-protein kinase Nek1 (Homo sapiens) (UniProt Q96PY6); assay: Inhibition of NEK1 (unknown origin) at 1000 nM in the presence of ATP by Kinome scan method relative to control
Serine/threonine-protein kinase Nek1 (Homo sapiens), sequence (Q96PY6 whole entry): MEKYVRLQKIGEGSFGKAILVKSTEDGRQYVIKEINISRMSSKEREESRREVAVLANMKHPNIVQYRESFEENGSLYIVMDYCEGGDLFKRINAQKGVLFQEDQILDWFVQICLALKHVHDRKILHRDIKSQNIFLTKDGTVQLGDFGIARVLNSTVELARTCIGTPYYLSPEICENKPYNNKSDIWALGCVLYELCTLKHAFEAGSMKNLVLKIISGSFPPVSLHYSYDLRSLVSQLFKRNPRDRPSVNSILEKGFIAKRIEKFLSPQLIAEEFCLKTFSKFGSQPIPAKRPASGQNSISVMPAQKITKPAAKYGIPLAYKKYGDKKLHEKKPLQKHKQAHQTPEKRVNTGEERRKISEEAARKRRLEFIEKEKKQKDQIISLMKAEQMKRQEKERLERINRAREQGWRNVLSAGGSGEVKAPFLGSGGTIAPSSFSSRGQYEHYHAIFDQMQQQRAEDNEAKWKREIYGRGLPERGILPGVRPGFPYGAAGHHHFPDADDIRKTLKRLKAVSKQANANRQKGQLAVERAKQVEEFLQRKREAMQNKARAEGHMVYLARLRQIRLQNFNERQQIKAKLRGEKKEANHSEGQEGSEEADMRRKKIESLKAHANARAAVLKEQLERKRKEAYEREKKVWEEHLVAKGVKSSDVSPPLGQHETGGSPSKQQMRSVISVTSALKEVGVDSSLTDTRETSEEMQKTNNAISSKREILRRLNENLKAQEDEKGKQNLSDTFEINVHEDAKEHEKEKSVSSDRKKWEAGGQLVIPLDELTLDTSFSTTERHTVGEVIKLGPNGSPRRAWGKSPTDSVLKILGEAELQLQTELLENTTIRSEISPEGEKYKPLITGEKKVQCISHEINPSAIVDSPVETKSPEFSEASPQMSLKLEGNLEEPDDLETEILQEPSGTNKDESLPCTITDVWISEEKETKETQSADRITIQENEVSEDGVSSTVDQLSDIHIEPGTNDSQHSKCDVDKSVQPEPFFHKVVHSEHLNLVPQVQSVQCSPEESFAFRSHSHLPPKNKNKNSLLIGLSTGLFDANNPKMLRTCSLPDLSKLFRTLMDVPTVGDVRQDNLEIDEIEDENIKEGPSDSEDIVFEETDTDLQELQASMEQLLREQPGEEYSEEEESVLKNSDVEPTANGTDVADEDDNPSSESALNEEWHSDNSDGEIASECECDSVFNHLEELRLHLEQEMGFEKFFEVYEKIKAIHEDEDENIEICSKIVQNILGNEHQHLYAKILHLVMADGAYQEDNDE

HCT-116 [22] = assay: Induction of cell cycle arrest in human HCT-116 cells assessed as sub G0/G1 phase at 5 uM incubated for 6 hrs by flow cytometry analysis (Rvb=1.6%); assay type: functional
[23] = biological target: Angiopoietin-1 receptor (Homo sapiens) (UniProt Q02763); assay: Inhibition of TEK (unknown origin) at 100 nM in the presence of ATP by Kinome scan method relative to control
[24] = biological target: Mitogen-activated protein kinase 9 (Homo sapiens) (UniProt P45984); assay: Inhibition of MAPK9 (unknown origin) at 1000 nM in the presence of ATP by Kinome scan method relative to control
HCT-116 [25] = assay: Induction of cell cycle arrest in human HCT-116 cells assessed as sub G0/G1 phase at 10 uM incubated for 6 hrs by flow cytometry analysis (Rvb=1.6%); assay type: functional
HCT-116 [26] = assay: Induction of apoptosis in human HCT-116 cells assessed as late apoptosis at 1 uM incubated for > 6 hrs by annexin V/PI staining based analysis (Rvb=6.12%); assay type: functional
[27] = biological target: Calcium/calmodulin-dependent protein kinase type 1 (Homo sapiens) (UniProt Q14012); assay: Inhibition of CAMK1 (unknown origin) at 1000 nM in the presence of ATP by Kinome scan method relative to control
Calcium/calmodulin-dependent protein kinase type 1 (Homo sapiens), sequence (Q14012 whole entry, looked up): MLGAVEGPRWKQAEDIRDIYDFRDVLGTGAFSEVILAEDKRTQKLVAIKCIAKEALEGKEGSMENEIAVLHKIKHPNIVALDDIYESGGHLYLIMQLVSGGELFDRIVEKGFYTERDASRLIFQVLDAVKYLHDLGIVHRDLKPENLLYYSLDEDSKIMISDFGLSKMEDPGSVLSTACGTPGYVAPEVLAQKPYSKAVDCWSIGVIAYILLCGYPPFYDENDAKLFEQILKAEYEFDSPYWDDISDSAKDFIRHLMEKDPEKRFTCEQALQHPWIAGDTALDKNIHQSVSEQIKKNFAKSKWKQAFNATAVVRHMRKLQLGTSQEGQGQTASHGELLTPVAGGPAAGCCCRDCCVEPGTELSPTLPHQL

[28] = biological target: Dual specificity protein kinase CLK1 (Homo sapiens) (UniProt P49759); assay: Inhibition of CLK1 (unknown origin) at 123 nM in the presence of ATP by Kinome scan method relative to control; details: time > 6.0 hrs
[29] = biological target: Dual specificity tyrosine-phosphorylation-regulated kinase 4 (Homo sapiens) (UniProt Q9NR20); assay: Inhibition of DYRK4 (unknown origin) at 1110 nM in the presence of ATP by Kinome scan method relative to control; details: time > 6.0 hrs
HCT-116 [30] = assay: Induction of cell cycle arrest in human HCT-116 cells assessed as sub G0/G1 phase at 0.5 uM incubated for 24 hrs by flow cytometry analysis (Rvb=2.5%); assay type: functional

Serine/threonine-protein kinase PLK1 (Homo sapiens), sequence (P53350 whole entry): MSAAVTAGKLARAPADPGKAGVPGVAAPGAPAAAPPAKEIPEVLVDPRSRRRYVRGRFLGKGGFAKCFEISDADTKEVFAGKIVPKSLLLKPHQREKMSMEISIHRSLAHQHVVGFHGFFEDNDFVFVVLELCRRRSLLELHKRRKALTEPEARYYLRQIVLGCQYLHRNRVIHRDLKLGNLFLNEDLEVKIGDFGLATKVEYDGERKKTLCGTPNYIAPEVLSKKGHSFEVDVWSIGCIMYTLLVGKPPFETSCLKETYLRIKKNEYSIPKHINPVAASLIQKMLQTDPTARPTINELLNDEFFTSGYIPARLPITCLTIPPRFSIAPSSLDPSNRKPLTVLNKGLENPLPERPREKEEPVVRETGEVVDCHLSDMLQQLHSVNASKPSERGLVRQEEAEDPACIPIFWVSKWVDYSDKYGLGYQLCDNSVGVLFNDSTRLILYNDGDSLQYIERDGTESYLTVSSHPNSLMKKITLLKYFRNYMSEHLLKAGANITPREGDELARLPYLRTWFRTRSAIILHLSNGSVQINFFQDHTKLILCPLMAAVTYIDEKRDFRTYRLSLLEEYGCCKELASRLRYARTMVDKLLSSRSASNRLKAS
MAP kinase-activated protein kinase 2 (Homo sapiens), sequence (P49137 whole entry, looked up): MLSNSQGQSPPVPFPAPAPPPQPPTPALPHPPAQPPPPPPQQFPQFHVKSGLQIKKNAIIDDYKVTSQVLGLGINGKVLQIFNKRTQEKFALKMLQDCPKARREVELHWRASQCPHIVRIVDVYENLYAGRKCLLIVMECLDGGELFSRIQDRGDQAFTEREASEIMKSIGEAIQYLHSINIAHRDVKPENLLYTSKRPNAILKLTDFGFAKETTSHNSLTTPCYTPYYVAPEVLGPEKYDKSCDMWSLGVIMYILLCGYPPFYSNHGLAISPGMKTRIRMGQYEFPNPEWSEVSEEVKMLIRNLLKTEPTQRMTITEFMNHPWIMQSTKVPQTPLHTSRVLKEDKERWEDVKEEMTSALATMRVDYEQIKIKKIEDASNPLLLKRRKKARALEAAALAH

`CN1CCN(C(=O)C(C)(C)c2ccc(C(=O)Nc3cn4cc(-c5ccncc5)ccc4n3)cc2)CC1` [T3-CLK] was tested. Which inhibition [1] did it give?
Its inhibition is 2%.

And the inhibition [2]?
Its inhibition is 4%.

And the Activity (HCT-116 [3])?
Its Activity is 46%.

And the inhibition [4]?
Its inhibition is 14%.

And the inhibition [5]?
The inhibition was 5%.

And the inhibition [6]?
The inhibition was 0%.

What about the inhibition [7] of the same compound?
The inhibition was 11%.

What about the inhibition [8] of the same compound?
The inhibition was -6%.

And the inhibition [9]?
Its inhibition is 16%.

And the inhibition [10]?
Its inhibition is “Dose-Dependent Effect”.

And the inhibition [11]?
The inhibition was “Dose-Dependent Effect”.

What about the Activity (HCT-116 [12]) of the same compound?
The Activity was 3.11%.

And the inhibition [13]?
Its inhibition is -2%.

And the inhibition (Homo sapiens)?
Its inhibition is 0%.

And the Activity (HCT-116 [14])?
Its Activity is 37.4%.

And the inhibition [15]?
Its inhibition is 5%.

What about the Activity (HCT-116 [16]) of the same compound?
The Activity was 68.1%.

What about the inhibition [17] of the same compound?
The inhibition was -3%.

What about the Activity (HCT-116 [18]) of the same compound?
Its Activity is 3.4%.

What about the inhibition [19] of the same compound?
Its inhibition is 89%.

What about the inhibition [20] of the same compound?
Its inhibition is 9%.

And the inhibition [21]?
The inhibition was 25%.

And the Activity (HCT-116 [22])?
The Activity was 2.2%.

What about the inhibition [23] of the same compound?
The inhibition was 0%.

What about the inhibition [24] of the same compound?
Its inhibition is -1%.

And the Activity (HCT-116 [25])?
Its Activity is 1.7%.

And the Activity (HCT-116 [26])?
The Activity was 7.46%.

What about the inhibition [27] of the same compound?
Its inhibition is 5%.

And the inhibition [28]?
The inhibition was 91%.

What about the inhibition [29] of the same compound?
Its inhibition is -3%.

And the Activity (HCT-116 [30])?
Its Activity is 13.1%.
